rCAG binder: molecules binding r(CAG) RNA repeats | r(CAG) RNA repeat, TO-PRO-1 dye displacement fluorescence | inhibition, % at 3 µM | 1.3% of 370,000 active;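 active means inhibition above the plate cutoff, the mean of all test compounds on that plate plus 3 SD, cut at about 35% in these data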;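 further: 0% = DMSO alone and 100% = 100 µM mitoxantrone as full dye displacement; higher means more dye released from RNA so lower well fluorescence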
NR2E3 ag-1: agonists of human nuclear receptor NR2E3; 0.12% of 320,000 active; Q9Y5X4; GST-NR2E3/biotin-RetCOR TR-FRET, 1536-well; inhibition of corepressor binding, % at 4.78 µM;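 active means percent inhibition above the cutoff of mean plus 3 SD of all tested compounds, set per screening campaign, cut at about 20% in these data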;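 further: 0% = DMSO wells and 100% = biotin wells as full block of FRET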
Target sequence (Q9Y5X4 whole entry, looked up): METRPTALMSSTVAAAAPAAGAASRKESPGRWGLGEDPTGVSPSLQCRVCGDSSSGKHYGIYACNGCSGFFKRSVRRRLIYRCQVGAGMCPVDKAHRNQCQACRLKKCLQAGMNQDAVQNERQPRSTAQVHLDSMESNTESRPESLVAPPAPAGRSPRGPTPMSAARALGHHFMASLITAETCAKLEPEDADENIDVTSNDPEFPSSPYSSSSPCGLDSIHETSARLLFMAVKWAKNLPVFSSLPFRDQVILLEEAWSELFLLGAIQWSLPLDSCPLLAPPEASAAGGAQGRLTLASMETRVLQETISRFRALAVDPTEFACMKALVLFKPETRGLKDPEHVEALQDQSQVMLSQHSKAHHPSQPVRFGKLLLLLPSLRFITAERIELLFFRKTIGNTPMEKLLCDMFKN
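Assay system: NR2E3–RetCOR corepressor complex. Quantity: 1.35 nM GST-NR2E3. Buffer or medium: pH 7.5 Tris-based buffer. Reagent: biotinylated RetCOR corepressor at 7 nM final. Schedule: 5 h at 4 °C. Detection: TR-FRET, emission read at 617 and 671 nm. Replicates: one well per compound, singlicate testing.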
Rev-erbA mod: Rev-erb alpha (human) modulation. AID 1259318. Rev-erbα–FITC-DNA binding, fluorescence polarization, 90 min. 0.79% of 370,000 active. P20393. activity, % at 10 µM;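 active means activity above about 14%, limit read from the data; passing the limit was not always enough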;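 further: 0% = DMSO wells with 35 nM protein and 100% = DMSO wells with 750 nM protein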
PG9 binder: PG9 antibody binding by small molecule | TR-FRET gp120-PG9 antibody binding | inhibition, % at 6.7 µM | 0.43% of 360,000 active; in the data active means inhibition above about 8.5%
NR2E3 ag-2: human photoreceptor-specific nuclear receptor agonism; Q9Y5X4; CHO-S Gal4-NCOR/VP16-NR2E3 two-hybrid, luciferase; inhibition of corepressor binding, % at 3.98 µM; 0.35% of 360,000 active; AID 602229;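 active means inhibition above the mean of all tested compounds plus 3 SD, cut at about 70% in these data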;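 further: 0% = DMSO with NR2E3 transfected cells and 100% = cells lacking NR2E3 construct; higher means lower luciferase signal from less NR2E3 corepressor binding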
rCAG bind conf: r(CAG) RNA repeat binding, confirmation; shares compounds with rCAG binder; TO-PRO-1 dye displacement fluorescence; inhibition, % at 3 µM; 70% of 4,300 active;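 active means inhibition above a per-plate cutoff, the mean inhibition of sample wells plus 3 SD, cut at about 35% in these data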;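 further: loss of TO-PRO-1 fluorescence as compound displaces dye from 1x1 AA loop RNA; 0% = DMSO only wells and 100% = 100 µM mitoxantrone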
DNA CAG counter: DNA CAG dye complex inhibition counter-screen | shares compounds with rCAG binder | d(CAG) DNA oligo TO-PRO-1 dye displacement, fluorescence | inhibition, % at 3 µM | 94% of 4,300 active | AID 652068;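 active means inhibition above its plate's cutoff, the mean test-well inhibition plus 3 SD, cut at about 4.8% in these data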;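 further: 0% = DNA dye mix with DMSO and 100% = 100 µM mitoxantrone; hits displace the dye from DNA and so lower well fluorescence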
* marks the source's active call; other numbers are inactive results; nt = no result shown. Hits are enriched below; roughly 2.6% of the tested compounds scored in any of these assays.

SMILES | rCAG binder | NR2E3 ag-1 | Rev-erbA mod | PG9 binder | NR2E3 ag-2 | rCAG bind conf | DNA CAG counter
COC(=O)C1CN(Cc2ccc(F)cc2)CCS(=O)(=O)N1Cc1cn(Cc2ccc(C)cc2)nn1 (stereo not given) | 2 | nt | 0 | nt | nt | nt | nt
CC(C)(C)c1ccc(OCC(=O)Nc2ccc(C(=O)Nc3ccccc3C(=O)O)cc2)cc1 | 43* | 1 | -4 | -1 | -6 | 88* | 67*
CCn1c(COc2ccccc2)nnc1SCC(=O)Nc1ccc(S(=O)(=O)Nc2cc(C)nc(C)n2)cc1 | 23 | nt | 2 | nt | nt | nt | nt
CS(=O)(=O)Nc1ccc2c(c1)[C@@H]1C[C@@H](CC(=O)NCc3cccnc3)O[C@H](CO)[C@@H]1O2 | 2 | nt | -3 | -1 | 4 | nt | nt
COc1cccc(CNC(=O)COC(=O)/C=C/c2ccc(SC)cc2)c1 | 1 | nt | -3 | 3 | 14 | nt | nt
C=C1CCC2C(C)(C)CCC[C@]2(C)[C@H]1CC1=C(O)C(=O)C(CO)=CC1=O (stereo not given in full) | 45* | nt | -9 | nt | nt | 32 | 7.3*
N#Cc1ccc(S(=O)(=O)N2CCCCC2c2cc(C(=O)N3CCOCC3)no2)cc1 (stereo not given) | -1 | nt | -3 | -1 | -23 | nt | nt
CCOC(=O)C1=C(O)/C(=C/c2ccc(OCC(=O)O)c(OC)c2)SC1=Nc1ccc(OCC)cc1 | 38* | 1 | -3 | -2 | -16 | 65* | 21*
COc1ccccc1COc1ccc2c(C)c(CC(=O)O)c(=O)oc2c1C | 37* | 2 | 0 | -2 | -11 | 39* | 10*
C=CCOc1ccc(/C=C2\C(=N)N3N=C(S(=O)(=O)CC)SC3=NC2=O)cc1OC | 36* | 7 | -1 | -1 | -12 | 82* | 42*
Cc1ccc(NCC2(N=Cc3ccccc3)OC(CO)C(O)C2O)cc1 (stereo not given) | 4 | nt | -7 | -2 | -8 | nt | nt
Cc1cc(C)c2nc(N3C(=O)C(O)=C(C(=O)c4ccco4)C3c3cccc(O)c3)sc2c1 (stereo not given) | 85* | 4 | 5 | -2 | -53 | 81* | 49*
Cc1nc2ccccc2c(=O)n1/N=C/c1ccc(O)c(O)c1O | 44* | 2 | -31 | -2 | -52 | 51* | 19*
COc1ccc(/C=C2/SC(=S)N(NS(=O)(=O)c3ccc(C)cc3)C2=O)cc1 | 84* | 4 | -8 | -1 | -12 | 84* | 47*
O=C(CN1C(=O)/C(=C2\SC(=S)N(CCS(=O)(=O)O)C2=O)c2ccccc21)Nc1cccc(Br)c1 | 88* | 3 | -1 | 0 | -12 | 89* | 65*
COc1ccc(CCNC(=O)COC(=O)Cn2cnc3c2c(=O)n(C)c(=O)n3C)cc1 | -1 | 2 | -4 | -3 | -6 | nt | nt
CCCNC(=O)CSc1nc(-c2cccs2)cc(C(F)(F)F)n1 | -4 | 2 | 10 | 0 | 15 | nt | nt
Cc1cccc(C(=O)Nc2sc3c(c2C(=O)O)CCCC3)c1 | 41* | -2 | 0 | -2 | -108 | 32 | 9.3*
COc1ccc(/C=C2/SC(=O)N(NS(=O)(=O)c3ccccc3)C2=S)cc1OC | 69* | -18 | -3 | -3 | 10 | 58* | 23*
O=C(/C=C/CCc1ccc2c(c1)OCO2)N1CCCCC1 | -5 | nt | 0 | -1 | -21 | nt | nt
O=C(Nc1cccnc1)c1cc(-c2cccnc2)nc2ccc(Br)cc12 | 0 | -2 | 3 | 5 | 4 | nt | nt
O=C(COc1cc2oc(=O)cc(-c3ccccc3)c2cc1Cl)NC(Cc1c[nH]c2ccc(O)cc12)C(=O)O (stereo not given) | 42* | 0 | -5 | 1 | 21 | 62* | 24*
COC(=O)[C@@]12CCCCC3=C1N(CCC3)C(=O)[C@H]2CC(=O)NCc1cccs1 | 0 | nt | -2 | nt | nt | nt | nt
COc1cc(C)nc(NCc2ccccc2)n1 | 0 | 1 | 1 | -2 | -11 | nt | nt
COc1ccc(NS(=O)(=O)c2ccc(O)c(C(=O)OCC(=O)Nc3ccc4c(c3)OCCO4)c2)cc1 | 38* | 1 | 1 | 0 | -17 | 28 | 11*
SMILES | rCAG binder | NR2E3 ag-1 | Rev-erbA mod | PG9 binder | NR2E3 ag-2 | rCAG bind conf | DNA CAG counter
N#Cc1c(-c2cccc(Br)c2)cc(-c2ccco2)[nH]c1=O | 51* | 5 | -4 | -4 | -15 | 45* | 16*
O=S(=O)(N=C(NS(=O)(=O)c1ccc(Cl)cc1)c1ccccc1)c1ccc(Cl)cc1 | 55* | nt | -3 | 0 | -29 | 50* | 13*
O=C(c1cc(C(=O)N2CCOCC2)c2nc3ccccc3n2c1)c1cc(Cl)cc(Cl)c1O | 46* | -2 | -1 | 0 | -14 | 44* | 12*
CCc1nc2c(OCCc3cccc(OC)c3)cccn2c1N(C)C(=O)c1ccc(OC)cc1 | 4 | nt | -11 | 0 | -16 | nt | nt
COc1ccc(OC)c(COC(=O)c2cc([N+](=O)[O-])ccc2N2CCOCC2)c1 | 3 | 0 | 2 | 2 | -23 | nt | nt
COc1cc(/C=C2/S/C(=N/S(=O)(=O)c3ccccc3)NC2=O)c([N+](=O)[O-])cc1OC | 78* | 4 | 0 | -1 | 22 | 77* | 41*
COc1ccc(-c2cc(-c3nnc(SCc4cccc5ccccc45)n3N)[nH]n2)cc1 | 16 | nt | -2 | nt | nt | nt | nt
CCn1c(SCC(=O)NCc2ccccc2)nc2ccccc2c1=O | -4 | 3 | -6 | -3 | 1 | nt | nt
C[C@H](CO)N1C[C@H](C)[C@@H](CN(C)C(=O)c2cccnc2)Oc2ncc(Br)cc2C1=O | 2 | nt | -6 | -2 | -25 | nt | nt
O=C(CSc1nnnn1C1CCCCC1)Nc1ccccc1F | 2 | 0 | -3 | -2 | 5 | nt | nt
Cc1ccc(-n2c(SCC(=O)c3ccc(O)c(O)c3)nnc2-c2ccccc2)cc1 | 39* | nt | -25 | nt | nt | 37* | 15*
O=C(CSc1ncnc2ccccc12)Nc1ccc2c(c1)OCCO2 | 2 | 0 | 1 | 0 | -37 | nt | nt
COc1cccc(C(=O)Nc2cccc(C(=O)NC3=NN(c4c(Cl)cc(Cl)cc4Cl)C(=O)C3)c2)c1 | 56* | 0 | 1 | 1 | -11 | 48* | 17*
O=[N+]([O-])c1ccc(N/N=C/c2ccc(O)c(O)c2O)c(S(=O)(=O)N2CCOCC2)c1 | 69* | nt | 5 | -1 | -40 | 84* | 52*
Cc1ccc(C(=O)OCC(=O)Nc2cc(C(C)(C)C)no2)c(C)c1 | 4 | 0 | 6 | 0 | 12 | nt | nt
CCCCCC(=O)N/N=C/c1cc(Br)c(O)c(OC)c1 | 5 | -2 | -3 | -4 | 10 | nt | nt
CC(C)C(N)c1csc(NC(=O)Nc2cccc(Cl)c2)n1 (stereo not given) | 44* | nt | -2 | 1 | 12 | 51* | 8.4*
CCc1c(C)sc(NC(=O)c2cc(C)on2)c1C#N | 2 | 0 | 1 | -1 | -110 | nt | nt
Cc1nn(-c2ccccc2)c(Cl)c1C(=O)OCC(=O)NCCc1ccc(S(N)(=O)=O)cc1 | 5 | nt | -6 | 0 | 1 | nt | nt

Assay outcomes: PubChem, several laboratories
